Experimental data pooled from the literature.
Compare with care: the assays were run in different laboratories.
Target: Serine/threonine-protein kinase Chk2 (CHEK2, Homo sapiens, UniProt O96017)

Structure (SMILES)	assay	setting	remaining binding [%]
c1cnn2ncc(-c3ccnc(N4CCC45COC5)n3)c2c1	binding	1 µM	77
CC(=O)c1c(NS(C)(=O)=O)c2cc(-c3ccc(Cl)cc3)c(-c3ccc(Cl)cc3Cl)nc2n(C)c1=O	cell-free assay, competition with immobilised ligand	1 µM	100
C[C@@H]1CCN(c2nccc(-c3cnn4ncccc34)n2)C1	binding	1 µM	71
O=C(Nc1c[nH]nc1C(=O)NC1CCNCC1)c1cc(F)cc(F)c1	binding, competition with immobilised ligand	1 µM	100
CCCOc1ccc([C@@H]2[C@@H](C(=O)O)[C@H](c3ccc4c(c3)OCO4)CN2CC(=O)Nc2c(CC)cccc2CC)cc1	cell-free assay, competition with immobilised ligand	1 µM	98
COc1ncc2cc3ccccc3nc2c1C#N	cell-free assay, competition with immobilised ligand	5 µM	100
CCN1CCN(Cc2ccc(C(=O)Nc3ccc(C)c(Oc4ccc5c(c4)CC(=O)N5)c3)cc2C(F)(F)F)CC1	binding, competition with immobilised ligand	1 µM	100
COc1ccnn2ncc(-c3ccnc(N(C)C)n3)c12	binding	1 µM	87
O=C(c1ccc(Nc2ncc(Cl)c(-c3cc4ccccc4s3)n2)cc1)N1CCC(N2CCCC2)CC1	binding, competition with immobilised ligand	1 µM	82
CNC(=O)Nc1ccc2c(c1)CC[C@@]21OC(=O)N(CC(=O)N(Cc2ccc(F)cc2)[C@@H](C)C(F)(F)F)C1=O	cell-free assay, competition with immobilised ligand	1 µM	100
N[C@@H]1CCN(c2nccc(-c3cnn4ncccc34)n2)C1	binding	1 µM	100
Cc1cnc(Nc2ccc(C(=O)N3CCC(N4CCCC4)CC3)cc2)nc1-c1cc2ccccc2s1	binding, competition with immobilised ligand	1 µM	100
COc1cnc(Nc2cccc(S(N)(=O)=O)c2)nc1N1CCN(c2ccccc2)C(=O)C1	binding, competition with immobilised ligand	1 µM	86
O=C(c1ccc(Nc2ncc(Cl)c(-c3ccc(Cl)s3)n2)cc1)N1CCC(N2CCCC2)CC1	binding, competition with immobilised ligand	1 µM	87
CNC(=O)[C@@H]1CC[C@@H](n2c(-c3ccc4cnccc4c3)nc3ccc(C(=O)NCc4cccc(C(N)=O)c4)cc32)C1	binding, competition with immobilised ligand	1 µM	100
CO[C@@H](C)c1c(Nc2ccc([C@@H](N(C)C(=O)C3CCS(=O)(=O)CC3)C(F)(F)F)cc2)cnc2cc(Cl)nn12	cell-free assay, competition with immobilised ligand	1 µM	100
Nc1ncc2c(n1)-c1c([nH]c3ccc(C#CC4CC4)cc13)CCCC2	binding, competition with immobilised ligand	1 µM	86
CN(C)c1nccc(-c2cnc3ncccn23)n1	binding	1 µM	79
CN(C)C(=O)Cn1cc(-c2nc(C3(c4ccc(-c5cnc(N)nc5)cc4)CC3)no2)cn1	cell-free assay, competition with immobilised ligand	1 µM	100
F[C@@H]1CCN(c2nccc(-c3cnn4ncccc34)n2)C1	binding	1 µM	100
COc1cccc(CNC(=O)c2nc3scc(COCc4ccc(C(=O)O)cc4)c3c(=O)[nH]2)c1	cell-free assay, competition with immobilised ligand	1 µM	92
C=CC(=O)N1CCC(C(=O)NCC(=O)N2CCN(c3nc(-c4cnc(N)nc4C(F)F)nc(N4CCOCC4)n3)CC2)CC1	binding, competition with immobilised ligand	1 µM	88
N#Cc1ccc(Nc2ccc3[nH]c(=O)[nH]c3c2)c(Cl)c1	cell-free assay, competition with immobilised ligand	1 µM	100
CN(CCCC(F)(F)F)c1nccc(-c2cnn3ncccc23)n1	binding	1 µM	99
